ChEMBL document CHEMBL3259629, “Discovery and optimization of piperidyl-1,2,3-triazole ureas as potent, selective, and in vivo-active inhibitors of α/β-hydrolase domain containing 6 (ABHD6)” (J Med Chem, 2013)

What was measured:
[1] = target: T1, Diacylglycerol lipase-beta (Mus musculus) (UniProt Q91WC9); assay: Inhibition of FP-rhodamine-labelled recombinant mouse DAGLbeta expressed in HEK293T cells at 1 uM preincubated for 30 mins followed by FP-rhodamine labelling measured after 30 mins by gel-based competitive ABPP assay; format: cell-based; settings: HEK-293T
T1 sequence (whole entry): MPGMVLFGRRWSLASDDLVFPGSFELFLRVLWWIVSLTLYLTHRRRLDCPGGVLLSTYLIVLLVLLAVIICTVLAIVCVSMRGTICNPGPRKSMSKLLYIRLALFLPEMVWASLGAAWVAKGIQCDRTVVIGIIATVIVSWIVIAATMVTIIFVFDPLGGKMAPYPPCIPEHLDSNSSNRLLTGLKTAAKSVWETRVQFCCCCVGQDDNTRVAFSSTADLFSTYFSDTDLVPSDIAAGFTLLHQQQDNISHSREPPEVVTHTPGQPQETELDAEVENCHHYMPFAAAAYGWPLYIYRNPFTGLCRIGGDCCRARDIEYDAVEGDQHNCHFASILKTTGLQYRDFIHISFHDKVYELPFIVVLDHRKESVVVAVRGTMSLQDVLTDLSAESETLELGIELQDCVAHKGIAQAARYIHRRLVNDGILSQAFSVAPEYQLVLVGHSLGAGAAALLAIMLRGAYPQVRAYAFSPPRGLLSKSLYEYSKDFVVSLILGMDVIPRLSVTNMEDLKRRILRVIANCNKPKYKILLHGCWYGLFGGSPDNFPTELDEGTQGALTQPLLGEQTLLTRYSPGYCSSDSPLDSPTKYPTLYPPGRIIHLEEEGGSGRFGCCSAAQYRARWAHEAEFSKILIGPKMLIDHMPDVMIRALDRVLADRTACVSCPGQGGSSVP
In short: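 Mouse DAGLβ transiently overexpressed in HEK293T. Lysate diluted to 0.3 mg/mL in 50 mM HEPES pH 7.2, 100 mM NaCl, 5 mM CaCl₂, 0.1% Triton X-100, 10% DMSO. Compound preincubated 30 min at 37 °C, then 1 μM probe for 30 min at 37 °C, SDS-PAGE and in-gel fluorescence.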

[2] = target: T2, Phosphatidylserine lipase ABHD16A (Mus musculus) (UniProt Q9Z1Q2); settings: Neuro2a, 3 nM
T2 sequence (whole entry): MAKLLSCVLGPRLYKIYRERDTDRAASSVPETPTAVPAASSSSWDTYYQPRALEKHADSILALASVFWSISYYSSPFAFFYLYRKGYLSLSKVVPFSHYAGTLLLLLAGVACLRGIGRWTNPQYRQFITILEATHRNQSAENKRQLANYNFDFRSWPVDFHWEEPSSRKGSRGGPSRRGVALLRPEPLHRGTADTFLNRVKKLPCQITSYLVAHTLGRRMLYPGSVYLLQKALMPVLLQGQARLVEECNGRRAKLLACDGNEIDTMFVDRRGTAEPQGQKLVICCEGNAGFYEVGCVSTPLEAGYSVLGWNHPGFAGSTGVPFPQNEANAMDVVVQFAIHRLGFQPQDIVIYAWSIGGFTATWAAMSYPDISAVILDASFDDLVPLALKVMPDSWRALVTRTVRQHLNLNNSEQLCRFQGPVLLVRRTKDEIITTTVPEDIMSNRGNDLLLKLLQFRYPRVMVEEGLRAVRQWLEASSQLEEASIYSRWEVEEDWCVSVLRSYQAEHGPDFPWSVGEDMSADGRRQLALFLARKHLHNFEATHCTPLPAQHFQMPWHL

[3] = target: T3, Patatin-like phospholipase domain-containing protein 6 (Mus musculus) (UniProt Q3TRM4); settings: Neuro2a, 3 nM
T3 sequence (whole entry): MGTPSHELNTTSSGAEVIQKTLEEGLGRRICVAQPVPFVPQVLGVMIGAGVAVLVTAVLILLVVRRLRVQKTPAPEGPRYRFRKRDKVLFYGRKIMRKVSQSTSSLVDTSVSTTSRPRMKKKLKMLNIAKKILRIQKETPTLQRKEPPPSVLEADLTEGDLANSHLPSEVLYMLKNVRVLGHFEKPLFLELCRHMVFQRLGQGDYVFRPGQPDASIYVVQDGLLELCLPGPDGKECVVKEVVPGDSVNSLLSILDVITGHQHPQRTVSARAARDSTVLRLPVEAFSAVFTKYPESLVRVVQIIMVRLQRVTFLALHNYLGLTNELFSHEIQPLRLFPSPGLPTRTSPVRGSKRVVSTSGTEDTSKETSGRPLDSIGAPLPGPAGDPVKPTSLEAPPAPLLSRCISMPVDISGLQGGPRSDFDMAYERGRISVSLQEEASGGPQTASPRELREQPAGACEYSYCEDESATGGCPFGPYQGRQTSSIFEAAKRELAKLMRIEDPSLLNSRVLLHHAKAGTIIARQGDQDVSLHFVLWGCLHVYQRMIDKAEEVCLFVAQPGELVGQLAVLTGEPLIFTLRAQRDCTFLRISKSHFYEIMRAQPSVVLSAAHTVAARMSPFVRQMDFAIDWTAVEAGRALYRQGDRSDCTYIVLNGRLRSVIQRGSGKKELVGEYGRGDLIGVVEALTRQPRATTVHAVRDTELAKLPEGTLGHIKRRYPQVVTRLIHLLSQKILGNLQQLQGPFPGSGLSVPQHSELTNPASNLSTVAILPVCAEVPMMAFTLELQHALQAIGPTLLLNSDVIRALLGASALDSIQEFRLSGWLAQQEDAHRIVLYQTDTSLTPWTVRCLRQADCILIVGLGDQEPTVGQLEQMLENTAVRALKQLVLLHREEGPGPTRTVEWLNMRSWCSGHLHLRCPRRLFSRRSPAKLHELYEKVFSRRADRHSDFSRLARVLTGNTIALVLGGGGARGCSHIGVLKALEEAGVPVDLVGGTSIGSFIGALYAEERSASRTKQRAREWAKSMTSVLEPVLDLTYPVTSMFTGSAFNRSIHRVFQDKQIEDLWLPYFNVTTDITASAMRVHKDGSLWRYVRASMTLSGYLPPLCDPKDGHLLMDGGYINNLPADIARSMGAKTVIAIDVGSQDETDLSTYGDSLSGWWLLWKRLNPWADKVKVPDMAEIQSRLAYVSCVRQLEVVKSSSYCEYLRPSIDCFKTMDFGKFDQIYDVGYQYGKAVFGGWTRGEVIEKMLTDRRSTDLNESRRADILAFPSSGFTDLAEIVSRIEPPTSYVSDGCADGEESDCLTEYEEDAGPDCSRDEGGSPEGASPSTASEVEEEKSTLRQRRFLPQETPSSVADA

| SMILES | inhibition [1] | inhibition [2] | inhibition [3] |
| --- | --- | --- | --- |
| O=C(N1CCCCC1c1ccccc1)n1cc(-c2ccc(-c3cccc(CO)c3)cc2)nn1 (racemic) | 0% | < 50% | < 50% |
| O=C(c1cccc(-c2ccc(-c3cn(C(=O)N4CCCCC4c4ccccc4)nn3)cc2)c1)N1CCCCC1 (racemic) | 0% | < 50% | < 50% |
| O=C(O)c1cccc(-c2ccc(-c3cn(C(=O)N4CCCCC4Cc4ccccc4)nn3)cc2)c1 (racemic) | 50% | < 50% | < 50% |
